A selection: hits, their analogues and other compounds. The true share with any hit is near 3.7%.
NPY Y2 blocker = blocks the human neuropeptide Y Y2 receptor; P49146; NPY-Y2 expressing cells, antagonist mode; inhibition, % at 2.7 µM; 140,000 tested, 0.99% active; in the data active = inhibition above about 17%;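 also: 0% = vehicle with agonist challenge and 100% = reference antagonist with challenge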
Target sequence (P49146 whole entry, looked up): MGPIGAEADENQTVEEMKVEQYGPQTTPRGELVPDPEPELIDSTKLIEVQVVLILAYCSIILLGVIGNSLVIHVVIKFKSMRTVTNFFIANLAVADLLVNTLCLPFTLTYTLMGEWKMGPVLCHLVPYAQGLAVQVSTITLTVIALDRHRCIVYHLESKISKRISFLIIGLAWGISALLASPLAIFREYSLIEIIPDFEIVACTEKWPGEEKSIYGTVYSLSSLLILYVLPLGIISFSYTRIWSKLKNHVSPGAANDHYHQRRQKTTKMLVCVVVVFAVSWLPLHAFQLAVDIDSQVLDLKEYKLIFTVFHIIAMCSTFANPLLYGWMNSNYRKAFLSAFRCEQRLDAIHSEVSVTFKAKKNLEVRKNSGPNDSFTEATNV
NPY1 pot ag = potentiators or agonists of human neuropeptide Y receptor Y1 | P25929 | NPY-Y1 expressing cells, potentiator/agonist activation | activation, % at 3.6 µM | 220,000 tested, 0.37% active | AID 1304; in the data active = activation above about 33%, passing the limit was not always enough;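 also: cells stimulated with NPY at EC10 then isoproterenol at EC100; 0% = low agonist plus stimulus and 100% = saturating agonist plus stimulus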
Target sequence (P25929 whole entry, looked up): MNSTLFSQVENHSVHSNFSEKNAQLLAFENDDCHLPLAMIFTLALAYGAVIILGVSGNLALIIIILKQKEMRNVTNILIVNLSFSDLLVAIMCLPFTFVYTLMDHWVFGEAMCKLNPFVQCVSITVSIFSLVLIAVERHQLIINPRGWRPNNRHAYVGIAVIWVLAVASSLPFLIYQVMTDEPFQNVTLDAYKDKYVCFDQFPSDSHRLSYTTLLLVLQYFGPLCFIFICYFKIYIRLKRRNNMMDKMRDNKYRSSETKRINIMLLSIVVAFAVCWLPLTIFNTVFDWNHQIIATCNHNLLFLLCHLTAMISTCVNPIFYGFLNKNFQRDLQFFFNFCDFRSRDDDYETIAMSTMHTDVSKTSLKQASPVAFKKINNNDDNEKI
NPY-Y2 PAM-ag = potentiates or activates human NPY-Y2 receptor. P49146. cells expressing NPY-Y2, potentiator/agonist read-out. activation, % at 3.6 µM. 220,000 tested, 0.45% active. AID 1359; in the data active = activation above about 27%;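 also: cells stimulated with NPY near EC25 plus isoproterenol at EC100; 0% = vehicle plus submaximal agonist and 100% = vehicle plus saturating agonist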
Cl transport mod = modulates chloride dependent transport by human KCC2; Q9H2X9; KCC2 cells, thallium flux FluoZin-2 fluorescence; B-score of Tl+ flux slope (higher = more flux/activation; lower = inhibition) at 10 µM; 190,000 tested, 2.2% active; AID 1456;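 active = thallium flux slope and its plate-corrected score both differing from the plate sample mean at a set confidence after two filtering rounds, in either direction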;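 also: slope of fluorescence scaled to starting intensity during 10 to 20 s after thallium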
Furin inh = human furin inhibition | P09958 | purified furin, fluorogenic substrate cleavage | inhibition, % at 20 µM or 30 µM | 220,000 tested, 0.061% active | AID 463115; in the data active = inhibition above about 25%
NPY Y1 blocker = NPY-Y1 (human) receptor antagonism | P25929 | HEK293-CNG Y1 cells, membrane potential fluorescence; NPY at EC95, then isoproterenol | inhibition, % at 3.6 µM | 200,000 tested, 1% active | AID 1040;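 active = inhibition above the campaign mean inhibition of all tested compounds plus 3 SD, cut at about 20% in these data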;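 also: 0% = DMSO wells given NPY plus isoproterenol and 100% = isoproterenol alone without NPY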
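Test system: HEK293 cells co-expressing NPY Y1 receptor and cyclic-nucleotide gated channel; Also added: NPY (25 nM), isoproterenol (1 µM), Ro 20-1724 (25 µM); Compound dosing: one concentration, 3.6 µM, in 0.4% DMSO; Timing: dye 3 h, compound 60 min room temperature, stimulation 45 min; Technique: Membrane-potential fluorescent dye readout.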
KCC2 secondary = confirmation of human KCC2 transport modulators; shares compounds with Cl transport mod; HEK293-KCC2, thallium flux, FluoZin2 fluorescence; hits give high values; normalised thallium flux (F/F0 slope) at 10 µM; 3,700 tested, 15% active; AID 1713;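 active = thallium flux slope above the same plate's solvent-only control mean plus 3 SD; inconclusive = the two replicate wells disagree; inactive = no significant difference from solvent-only control wells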
KCC2 bumet counter = thallium flux persisting under bumetanide in KCC2 cells, counter-screen secondary assay | shares compounds with Cl transport mod | HEK293-KCC2 + bumetanide/ouabain, thallium flux FluoZin2; hits give high values | normalized thallium flux at 10 µM | 3,700 tested, 49% active | AID 1714;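 active = thallium entry rate above the same plate's blocked-transporter control wells by more than 3 SD; inconclusive = the two repeat wells disagree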;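 also: raw slope of fluorescence over initial fluorescence between 10 and 20 s after thallium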
KCC2 secondary2 = KCC2 (human) modulation, second secondary assay; shares compounds with Cl transport mod; HEK293-KCC2, thallium flux FluoZin2 fluorescence; actives lie on both sides; F/F0 rise rate, 10–20 s post-thallium; normalized thallium flux at 10 µM; 3,700 tested, 23% active;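 active = thallium flux slope more than 3 SD above or below the plate's solvent-only control mean, mostly below; inconclusive = the two repeat wells disagreed; inactive = no significant shift from solvent-only controls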;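 also: raw slope with 0.1% DMSO as baseline and bumetanide as block control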
HEK counter1 = counter-screen for KCC2 modulators: effect in parental HEK293 cells | shares compounds with Cl transport mod | thallium flux FluoZin2, ouabain; baseline-ratio fluorescence slope, 10–20 s after thallium | thallium flux rate (normalised fluorescence) at 10 µM | 3,700 tested, 46% active | AID 1716;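 active = thallium flux rate significantly above the same plate's solvent-only control wells, beyond their mean plus 3 SD; inconclusive = the two replicate wells gave conflicting results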
KCC2 retest ouab = KCC2 (human) modulation, ouabain retest | shares compounds with Cl transport mod | HEK293-KCC2, thallium flux FluoZin2 fluorescence; bidirectional: low = inhibitor, high = activator | raw Tl+ flux slope (below DMSO = inhibition, above = activation) at 10 µM | 3,700 tested, 48% active | AID 1717;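 active = thallium flux slope beyond 3 SD from same-plate DMSO control mean in most replicates, usually higher, sometimes lower; inconclusive = repeat tests gave conflicting results; inactive = no significant difference from controls in most replicates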;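 also: slope of initial-normalized fluorescence between seconds 10 and 20 after thallium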
HEK counter2 = acts in parental HEK cells, second KCC2 counter-screen. thallium flux slope at 10 µM. HEK293 parental, thallium flux FluoZin-2 fluorescence slope. shares compounds with Cl transport mod. 3,700 tested, 33% active;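 active = thallium flux slope above the same plate's solvent-control mean plus 3 SD in both duplicate wells; inconclusive = duplicate wells that disagreed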;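 also: run without ouabain in cells lacking the KCC2 cotransporter; slope of fluorescence scaled to its starting value between 10 and 20 s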
The depositor's hits bear a star; u = inconclusive; x = no result shown.

SMILES	NPY Y2 blocker	NPY1 pot ag	NPY-Y2 PAM-ag	Cl transport mod	Furin inh	NPY Y1 blocker	KCC2 secondary	KCC2 bumet counter	KCC2 secondary2	HEK counter1	KCC2 retest ouab	HEK counter2
CCCCCCCCC(=O)NNC(=O)c1c(O)c2ccccc2n(CC)c1=O	x	-17	-10	9.5*	-15	5	0.0056	0.022*	0.036	0.019*	0.03*	0.019*
O=S(=O)(c1ccccc1)N1CCN(C2CCCCCCC2)CC1	3	2	-9	-0.57	-7	7	x	x	x	x	x	x
Cc1ccc(OCc2n[nH]c(=S)n2-c2ccccc2)cc1C	x	2	-9	47*	-12	4	0.0068	0.069*	0.043*	0.02*	0.049*	0.024*
CCOc1ccc(OCC)c(NC(=O)C2CCCN(c3nc(C)cc(C)n3)C2)c1 (stereo unspecified)	2	-2	0	-3.7*	-23	0	0.006	0.0041	u	0.0057*	0.014*	u
Nc1ccc2nc(SCc3ccc([N+](=O)[O-])cc3)sc2c1	0	0	-6	x	-20	4	x	x	x	x	x	x
CCc1ccc(OCC(=O)c2c(O)c3ccccc3oc2=O)cc1	x	-3	-13	0.046	-13	7	x	x	x	x	x	x
Cc1ccc(-c2csc(NC(=S)NC(=O)c3ccco3)n2)cc1	5	6	0	32*	-27	-8	0.016*	0.047*	0.032	0.028*	0.039*	0.013*
O=C(/C=C/c1ccccc1)NC(=S)NNC(=O)Cc1cccs1	2	-1	8	6.3*	-19	5	0.0097	0.026*	0.031	u	u	0.012
COc1ccc(-c2csc(NC(=O)c3nc(-c4ccccc4)oc3C)n2)cc1	3	-16	-13	1	-13	0	x	x	x	x	x	x
CC(C)c1ccc(N2C(=O)CC(NNC(=O)c3cccnc3)C2=O)cc1 (stereo unspecified)	x	-6	-6	0.13	-9	x	x	x	x	x	x	x
COc1cc(/C=C2\SC(=S)N(NS(=O)(=O)c3ccc(C)cc3)C2=O)ccc1O	x	-16	-11	-4.9*	3	x	0.0059	-0.0052*	0.018*	0.0044*	0.0057*	u
CC(C(=O)NCc1ccc(F)cc1)c1ccc([N+](=O)[O-])cc1 (stereo unspecified)	x	-6	-6	-1.1	-13	2	x	x	x	x	x	x
COc1cc(-c2c(C#N)c(=O)[nH]c3c2c(C)nn3-c2ccccc2)ccc1O	6	-10	-2	-5*	-17	1	0.0078	0.0041	0.03	0.0067	u	0.0093
Cc1cccc(N2C(=O)CS/C2=N\NC(=O)c2ccc(Br)cc2)c1C	1	1	-5	7.9*	-25	1	0.006	0.035*	0.036	0.023*	0.034*	0.024*
Cc1cccc(NC(=O)N2CCCC2C(=O)Nc2ccccc2)c1 (stereo unspecified)	x	8	8	-0.86	-23	4	x	x	x	x	x	x
COc1ccc(C2C(C(=O)O)c3ccccc3C(=O)N2Cc2ccco2)cc1 (stereo unspecified)	x	-11	21	-0.53	-13	x	x	x	x	x	x	x
Cc1nc(C(F)(F)F)c(C(=O)N/N=C(\N)c2ccccn2)s1	x	-3	-7	0.8	-16	0	x	x	x	x	x	x
O=C(c1cc2c(s1)-c1ccccc1S(=O)(=O)C2)N1CCN(Cc2ccccc2)CC1	2	-6	-11	-2.7	-12	-4	0.0062	0.0058	0.028	0.0065	u	0.0093
O=C(Cn1cnc2c(nnn2Cc2ccccc2)c1=O)c1ccccc1	2	11	6	-4.7*	-16	0	0.0059	0.0048	0.024*	u	0.014*	0.011
CC(C)Cn1c(=S)[nH]c2cc(Cl)ccc21	x	-7	0	92*	-26	8	u	0.097*	u	0.083*	0.078*	0.063*
O=C(Nc1cc2c3c(c1)C1CCCC1CN3CC1CCCC21)c1ccccc1 (stereo unspecified)	0	3	4	0.068	-16	-2	x	x	x	x	x	x
O=C(NNC(=S)NC(=O)c1ccco1)c1ccc(NC(=O)c2ccccc2)cc1	x	-15	6	-0.57	-17	-2	x	x	x	x	x	x
Cc1ccc(C)c(S(=O)(=O)NC(CC(C)C)C(=O)O)c1 (stereo unspecified)	0	-2	4	5.6*	-15	0	0.019	u	0.031	0.0073	0.014	0.01
COc1cccc2cc(-c3nnc(SCC(=O)Nc4nc(C)cs4)n3C)oc12	7	-1	8	-3*	-33	14	0.0085	0.0057	0.03	0.0067	0.023	0.01
Cc1ccc(C)c(S(=O)(=O)N/N=C/c2ccc(N3CCOCC3)cc2)c1	x	19	-2	0.42	-25	x	x	x	x	x	x	x
SMILES	NPY Y2 blocker	NPY1 pot ag	NPY-Y2 PAM-ag	Cl transport mod	Furin inh	NPY Y1 blocker	KCC2 secondary	KCC2 bumet counter	KCC2 secondary2	HEK counter1	KCC2 retest ouab	HEK counter2
CCC(C)(C)n1nnnc1C(c1ccc(O)c(OC)c1)N1CCN(c2nc3ccccc3s2)CC1 (stereo unspecified)	5	7	13	-4.3*	-8	9	0.008	0.0047	0.023*	0.007	0.016*	0.01
O=C(Nc1nc2ccc(S(=O)(=O)N3CCCCC3)cc2s1)c1cccnc1	6	-15	-2	x	-14	-4	x	x	x	x	x	x
CC(=O)Nc1ccc(NC(=O)C(C)Oc2ccc(Cl)cc2Cl)cc1 (stereo unspecified)	x	-1	13	-0.15	-16	11	x	x	x	x	x	x
O=C(Nc1nc2ccc(S(=O)(=O)N3CCCCC3)cc2s1)c1ccncc1	1	2	-4	-6.2*	15	6	0.0068	0.0048	0.032	0.0071	0.02	0.0098
O=C(Cc1cccc2ccccc12)N/N=C/c1ccc(Sc2cccc3cccnc23)o1	1	8	14	10*	-14	2	0.0062	0.013*	0.036	0.011*	0.025*	0.013*
CCc1ccc(S(=O)(=O)NC(=S)NC2CCCCC2)cc1	x	-40	-11	32*	-14	-1	0.026*	0.071*	u	0.05*	0.06*	0.018*
Cc1ccccc1CCNC(=O)C1CCN(S(=O)(=O)c2ccc(-n3cnnn3)cc2)CC1	0	13	0	x	-14	-1	x	x	x	x	x	x
O=C(CCn1c(=O)oc2ccccc21)N1CCc2ccccc21	-1	5	-12	x	-4	4	0.0077	0.0065	0.028	0.0068	u	0.0095

Assay outcomes (PubChem BioAssay)
